9 molecules from ChEMBL document CHEMBL1127374, “Synthesis and antiviral (HIV-1, HBV) activities of 5-halo-6-methoxy(or azido)-5,6-dihydro-3'-fluoro-3'-deoxythymidine diastereomers. Potential prodrugs to 3'-fluoro-3'-deoxythymidine” (J Med Chem, 1994) can be followed below.

pEC50, pIC50: −log10 of the molar value.

A short description of data set [1]: (§1) Compound was tested in vitro against intracellular DNA hepatitis B virus of human liver cells. Type of data set: functional. The method in brief:
(§2)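 HBV-producing human liver 2.2.15 cells grown to confluence, then dosed daily for 9 continuous days with daily medium change. Medium collected at days 0, 3, 6 and 9 for extracellular virion HBV DNA. Cells lysed 24 h after day 9 for intracellular HBV genomic forms (replication). EC50 and EC90 derived from HBV DNA levels.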

Data set [2] is described as follows: Selectivity index is the ratio of CC50 to that of EC50 (anti-hepatitis B virus activity in intracellular DNA). Type of data set: functional. In short, it runs like this:
(§3)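 Selectivity index calculated as CC50 (neutral red uptake, 2.2.15 cells, 9-day daily dosing) divided by EC50 from HBV DNA (extracellular virion DNA in line 3, intracellular DNA in line 4).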

For data set [3], the system named is CCRF-CEM. The data set is described as follows: Tested for in vitro drug concentration which produces 50% survival of HIV-1 infected CEM cells relative to uninfected untreated controls. Format: functional, cell-based. Particulars: Homo sapiens. In short, it runs like this: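 CEM T4 lymphocytes infected with small amounts of HIV-1, so that a complete replication cycle is needed for cell killing. Protection from cytolysis measured. EC50 is the concentration giving 50% survival of infected cells relative to uninfected untreated controls. AZT-treated positive control run at the same time under identical conditions.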

Data set [4] in a line: (§4) Compound was tested in vitro against extracellular DNA hepatitis B virus of human liver cells. Type of data set: functional. In short, it runs like this: as §2
Data set [5] is described as follows: Selectivity index is the ratio of CC50 to that of EC50 (anti-hepatitis B virus activity in extracellular DNA). Format: functional. The method in brief: as §3
Data set [6] can be described thus: Tested for in vitro percent of 3'-fluoro-3'-deoxythymidine(FLT) formed upon incubation with glutathione. Format: ADME. The method in brief:
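Test compound incubated with reduced glutathione at a 1:2 molar ratio in phosphate buffer, pH 7.4, 37 °C, 30 min. UV detection at 230 nm for the 5,6-dihydro compound and 265 nm for FLT.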

Data set [7] in a line: Tested for in vitro cytotoxic concentration against hepatitis B irus replication in chronically HBV-producing human liver cells. Format: functional. The method in brief:
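Confluent 2.2.15 cells dosed daily for 9 days as in the anti-HBV assay. Four concentrations in 3–10-fold steps, triplicate cultures, untreated controls on each plate, cell-free wells to correct for light scattering. Neutral red uptake read at 510 nm 24 h after day 9, relative to untreated cells. CC50 taken as the 50% cytotoxic concentration.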

Data set [8] is described as follows: Selectivity index is the ratio of IC50 value to that of EC50 value. Format: functional. The method in brief:
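CEM T4 lymphocytes infected with small amounts of HIV-1, with a full replication cycle needed for cell killing. EC50 is the concentration giving 50% survival of infected cells relative to uninfected untreated controls. IC50 is the concentration giving 50% survival of uninfected untreated CEM cells. SI = IC50/EC50. An AZT-treated control was run alongside.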

The subject of data set [9] is CCRF-CEM. As to the kind of experiment: Tested for in vitro drug concentration which results in 50% survival of uninfected untreated control CEM cells. Type of data set: functional, cell-based. The note with it: Homo sapiens. The method in brief: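 Uninfected CEM T4 lymphocytes exposed to the test compound alongside the anti-HIV protection assay, with an AZT control run concurrently. IC50 is the concentration giving 50% survival relative to uninfected untreated control cells.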

A short description of data set [10]: as §1. Format: functional, cell-based. In short, it runs like this:
as §2

Data set [11] in a line: as §4. Type of data set: functional. The method in brief:
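2.2.15 cells (chronically HBV-producing human liver line) grown to confluence, then dosed daily for 9 continuous days with medium changed daily. Extracellular virion HBV DNA in medium sampled at days 0, 3, 6 and 9 and quantified; intracellular HBV genomic forms analysed from cells lysed 24 h after day 9.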
The source holds these as a separate data set.

Another data set concerns MT4. As to the kind of experiment: Tested for in vitro cytopathic effect of HIV for MT-4 cells. Type of data set: functional, cell-based. The note with it: Homo sapiens. In general terms: Cytopathic effects are the visible damage that an infection or toxin causes in cultured cells.

`CC1(Br)C(=O)NC(=O)N([C@H]2C[C@H](F)[C@@H](CO)O2)C1N=[N+]=[N-]` (mixture of isomers): the concentration for an effect of 90% (EC90) in data set [1] is 57 µM; in data set [4], 42 µM. The figures for the Selectivity index in data set [2], in [5] and in data set [8] were 3.1, 4.2 and 7140, respectively. Further, the results for the pEC50 (with CCRF-CEM [3]; in [10]) were 7.84 and 4.89, respectively. In data set [6], this molecule yielded an FLT of 95%. Besides, the CC50 in data set [7] was 176 µM. In addition, in the data set on CCRF-CEM [9], the pIC50 is 4.00.

Molecule `CO[C@H]1N(C2CC(F)C(CO)O2)C(=O)NC(=O)[C@]1(C)Cl` (some centres undefined) gave a pEC50 with CCRF-CEM [3] of 5.26. In addition, the FLT in [6] was 0%. Also, in [8], the Selectivity index is > 144. The pIC50 in the data set on CCRF-CEM [9] was < 3.10.

For `CO[C@H]1N(C2CC(F)C(CO)O2)C(=O)NC(=O)[C@]1(C)Br` (some centres undefined), the EC90 in data set [1] is 42 µM; in [4], 36 µM. Besides, the Selectivity index turned out to be 18 in [2], 21 in data set [5] and 328 in data set [8]. The negative-log EC50 (pEC50) in the data set on CCRF-CEM [3] is 8.28; in data set [11], 5.22; in [10] it was 4.89. The same molecule showed an FLT in [6] of 10%. The CC50 in data set [7] was found to be 765 µM. Moreover, in the data set on CCRF-CEM [9], the pIC50 is 5.76.

`CO[C@H]1N(C2CC(F)C(CO)O2)C(=O)NC(=O)[C@]1(C)I` (some centres undefined) gave a pEC50 with CCRF-CEM [3] of 4.30. Further, in [6], the FLT is 50%. For the same molecule, in [8], the Selectivity index was found to be 1. Moreover, the pIC50 in the data set on CCRF-CEM [9] was 4.24.

In the data set on CCRF-CEM [3], `CO[C@@H]1N(C2CC(F)C(CO)O2)C(=O)NC(=O)[C@@]1(C)I` (some centres undefined) had a pEC50 of 8.43. Besides, in data set [6], the FLT is listed as 90%. Further, in [8], the Selectivity index came to 3250. Also, in the data set with CCRF-CEM [9], the pIC50 is 4.91.

In the data set with CCRF-CEM [3], `CO[C@H]1N(C2CC(F)C(CO)O2)C(=O)NC(=O)[C@@]1(C)Cl` (some centres undefined) showed a pEC50 of 4.42. In addition, in data set [6], the FLT is on record as 0%. Moreover, the Selectivity index in data set [8] was > 21. Further, the pIC50 with CCRF-CEM [9] was < 3.10.

For the molecule `Nc1ccn([C@H]2CC[C@@H](CO)O2)c(=O)n1` [ZALCITABINE], the EC90 in data set [1] turned out to be 12 µM; in [4], 8.1 µM. The values for the Selectivity index in data set [2] and in data set [5] were 18 and 27, respectively. Further, the pEC50 was 5.89 in [11] and 5.68 in data set [10]. The CC50 in data set [7] was found to be 219 µM.

Take `Cc1cn([C@H]2C[C@H](N=[N+]=[N-])[C@@H](CO)O2)c(=O)[nH]c1=O` [ZIDOVUDINE]: the pEC50 with CCRF-CEM [3] is 8.52; in the data set with MT4, 8.40. In [8], the Selectivity index came to 167000. Further, the pIC50 with CCRF-CEM [9] was 3.30.

As to `CO[C@@H]1N(C2CC(F)C(CO)O2)C(=O)NC(=O)[C@@]1(C)Br` (some centres undefined), the results for the EC90 in data set [1] and in [4] were 118 µM and 67 µM, respectively. Moreover, the results for the Selectivity index in [2], in data set [5] and in data set [8] were 8.8, 16 and 2990, respectively. The pEC50 with CCRF-CEM [3] was 8.49; in data set [11], 4.68; in [10], 4.59. This molecule also registered an FLT in [6] of 10%. In data set [7], this molecule had a CC50 of 1040 µM. This molecule had a pIC50 in the data set with CCRF-CEM [9] of 5.01.

The EC90 is the concentration needed for an effect of 90%. Lower therefore signals greater potency. One may read the pEC50 as −log10 of the EC50, conventionally taken in molar units. As usually defined, the CC50 is the concentration giving 50% cytotoxicity. Low values mean greater toxicity to the cells, high ones lower toxicity to the cells. What is called pIC50 is the IC50 on a negative log10 scale, so that one unit is a factor of ten. Low readings indicate a large IC50, high ones a small IC50.
